Results as given in PubChem BioAssay AID449757 (Broad Institute, 2010).
Active and inactive are the calls of the source.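 How the source made its calls: active means compounds whose fitted caspase activation midpoint falls no more than tenfold above the top tested dose; inconclusive means flat fit with activity between 30 and 70 percent, or failed fit; inactive means the rest.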

System: MEF Flag-A1-IRES-BIM, caspase-Glo luminescence, 3 h
Test: Caspase-Glo signal, Flag-A1-IRES-BIM MEF cells – cell-based, alternate construct, luminescence, A1 (Bcl2A1) inhibitor project, dose response (AID 449757)
In short: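 System: Flag-A1-IRES-BIM-primed MEF cells; Doses: 100 nL compound added per well by pin transfer; Times: 3 h at 37 °C, then 1 h detection at room temperature; Measured by: luminescent caspase activity measurement with CaspaseGlo reagent.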

**Q.** Which AC50 does the source give for `COc1cc(CN2CCN(c3cc(C)ccc3C)CC2)ccc1O` here?
**A.** > 35 µM (inactive)

**Q.** With `COc1cc(NC(=O)c2ccccc2)c(OC)cc1NC(=O)Cc1ccc(Br)cc1` as the compound, how does the AC50 read?
**A.** > 35 µM (inactive)

**Q.** How did the AC50 turn out when `O=C(N/C=N/OCc1ccc(Cl)cc1Cl)NOCc1ncc(C(F)(F)F)cc1Cl` was run?
**A.** > 35 µM (inactive)

**Q.** `O=C(NC1CCCCC1)C(c1ccc(F)cc1)N(CCc1ccccc1)C(=O)CN1C(=O)c2ccccc2S1(=O)=O` (stereo not drawn) was tested. Which AC50 did it give?
**A.** 7.6 µM

**Q.** Which AC50 does the source give for `COc1ccccc1-c1cc(C(F)(F)F)nc(S(=O)(=O)CCCC(=O)NC(C)C)n1` here?
**A.** 8.84 µM

**Q.** Which AC50 does the source give for `COc1cc2ncnc(NCc3ccc(F)cc3)c2cc1OC` here?
**A.** > 35 µM (inactive)

**Q.** Which AC50 does the source give for `COc1ccc(NC(=O)c2cccc3c2C(=O)c2ccc(-c4ccc(F)cc4OCc4ccccc4)cc2S3(=O)=O)cc1` here?
**A.** > 35 µM (inactive)

**Q.** `CC(=O)Nc1ccc(NC(=O)C(C)OC(=O)/C=C/c2cn(-c3ccccc3)nc2-c2cccnc2)cc1` (stereo not drawn) was tested. Which AC50 did it give?
**A.** 27.5 µM

**Q.** `COc1cccc(C(=O)C(C#N)=C(SC)SC)c1` was tested. Which AC50 did it give?
**A.** > 35 µM (inactive)

**Q.** `COc1cc(/C=C(/C#N)c2nc3ccccc3[nH]2)ccc1OCC(=O)Nc1ccccc1C` was tested. Which AC50 did it give?
**A.** 6.32 µM

**Q.** For `CCc1nnc(NC(=O)CSc2nc(-c3ccccc3)cc(-c3ccc(F)cc3)c2C#N)s1`, which AC50 is on record?
**A.** 33.1 µM

**Q.** Which AC50 does the source give for `COc1cc2c(-c3ccccc3)c(C)oc2cc1/C=N/NC(N)=S` here?
**A.** > 35 µM (inactive)

**Q.** With `Cn1cc([N+](=O)[O-])c(C(=O)Nc2cc(Oc3ccccc3)cc([N+](=O)[O-])c2)n1` as the compound, how does the AC50 read?
**A.** 19.5 µM
